beta cell repl – inducers of MIN6 beta-cell proliferation, primary screen, ATP luminescence, uHTS; MIN6 cells proliferation, ATPlite luminescence, 48 h; cells starved in 0.2% serum; 100% = growth in 10% serum; hit rate 0.29% among 330,000; proliferation, % at 10 µM;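 active means compounds whose signal lies at least 3.5 SD above the mean of all wells on their plate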;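 further: 0% = DMSO-treated cells in low-serum medium and 100% = 10% serum control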
Calb FLC – C. albicans growth inhibition with fluconazole, primary screen, CaCi-2 strain, Alamar Blue fluorescence. C. albicans CaCi-2 + fluconazole, 48 h. growth inhibition, % (concentration not given with the values). hit rate 0.57% among 300,000;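 active means growth inhibition above about 58% in most replicates, limit read from the data, passing the limit was not always enough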;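 further: all wells also contain fluconazole at 8 µg/ml as a sub-toxic cotreatment; 0% = median of DMSO wells and 100% = median of geldanamycin control wells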
Ins promoter up – insulin promoter activators in MIN6 cells, imaging, high-content screening, mouse beta cells; MIN6 insulin promoter-GFP reporter; active compounds read high; z-score at 5 µM; AID 1625, 2009; hit rate 0.3% among 190,000;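 active means z-score above 3 at 5 µM with at least 500 cells counted in the well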
SR-BI DiI inh – inhibitors of SR-BI mediated HDL lipid uptake, primary screen, ldlA[mSR-BI] cells, fluorescence, single point | inhibition, % at 12.5 µM | hit rate 0.96% among 320,000 | ldlA[mSR-BI] CHO cells, DiI-HDL uptake fluorescence, 3 h;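 active means mean replicate inhibition of at least 70% and a set share of replicates each scoring 70 or more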;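 further: 0% = median of neutral control wells and 100% = median of positive control wells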
SR-BI uptake up – activators of SR-BI mediated DiI-HDL uptake, primary screen, ldlA[mSR-BI] CHO cells, DiI fluorescence; activation, % at 12.5 µM; 3 h; 100 = double the neutral-control signal; AID 504775, 2011; hit rate 0.096% among 320,000;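 active means mean replicate activation of at least 60% and every replicate at or above 60%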;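 further: 0% = median plate neutral-control signal and 100% = twice that signal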
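Test system: SR-BI-overexpressing, LDLR-lacking CHO cells; Medium: Ham's F12 with 0.5% BSA, HEPES 25 mM, pH 7.4; Schedule: 3 h, 37 °C; Technique: bottom-read fluorescence, 550/595 nm.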
m5-HT2A agonist – mouse Htr2a agonists via beta-arrestin recruitment, primary screen, cell-based, luminescence. CHO-K1 mHTR2A beta-arrestin complementation; percent of 30 µM serotonin response. activation, % at 7.6 µM. hit rate 0.66% among 360,000;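 active means activation above a run cutoff, the mean activation of all tested compounds plus 3 SD, cut at about 14% in these data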;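 further: 0% = plate median of compound wells and 100% = 30 µM serotonin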
Target sequence (P35363 whole entry, looked up): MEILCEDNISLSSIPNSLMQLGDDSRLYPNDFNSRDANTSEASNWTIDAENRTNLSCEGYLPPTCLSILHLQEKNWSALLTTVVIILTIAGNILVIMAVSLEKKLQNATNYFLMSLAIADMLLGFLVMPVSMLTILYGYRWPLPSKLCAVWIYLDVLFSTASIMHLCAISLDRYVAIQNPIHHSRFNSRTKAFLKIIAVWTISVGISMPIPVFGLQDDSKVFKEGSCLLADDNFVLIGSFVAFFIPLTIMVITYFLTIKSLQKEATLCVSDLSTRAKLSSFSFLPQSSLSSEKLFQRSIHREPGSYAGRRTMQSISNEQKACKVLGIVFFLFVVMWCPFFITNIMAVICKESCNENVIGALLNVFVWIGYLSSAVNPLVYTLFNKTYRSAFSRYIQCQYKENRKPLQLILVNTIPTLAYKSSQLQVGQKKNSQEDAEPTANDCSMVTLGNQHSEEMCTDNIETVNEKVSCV
* = called active by the depositor. Compounds with a hit are over-represented: about 2.4% of the library has one in this group of screens.

`CC1CC(C)(C)Nc2ccc(N=O)cc21` (configuration not stated) gave Calb FLC 14, Ins promoter up 4.1*, SR-BI DiI inh -8, SR-BI uptake up 8 and m5-HT2A agonist -8.
Screening C=CCN1CC(=O)N2C(c3ccccc3)c3[nH]c4ccccc4c3C[C@H]2C1=O (some centres not stated) returned beta cell repl -1, Calb FLC 11, SR-BI DiI inh 78*, SR-BI uptake up -78 and m5-HT2A agonist 5.
`CC(C)(CNC(=O)c1cccc(S(=O)(=O)N2CCCCC2)c1)N1CCOCC1` gave m5-HT2A agonist 8.
Oc1ccc(C[C@H]2CN([C@@H](Cc3ccc(O)cc3)CN3CCC[C@@H]3CN3C(=S)NC[C@@H]3Cc3ccccc3)C(=S)N2CCc2ccccc2)cc1 was read as m5-HT2A agonist -1.
Screening COc1ccc(-c2nnn(Cc3ccccc3)n2)cc1OC returned beta cell repl 0, Calb FLC 2, SR-BI DiI inh 4, SR-BI uptake up -4 and m5-HT2A agonist -1.
`Cc1ccc(NC(=O)c2cccc(C(=O)Nc3ccc(C)c(C)c3)n2)cc1C` gave beta cell repl 0, Calb FLC 0, SR-BI DiI inh 75*, SR-BI uptake up -75 and m5-HT2A agonist 6.
`COCCCN1CC(=O)N2C(c3cccc(C)c3)c3[nH]c4ccccc4c3C[C@H]2C1=O` (some centres not stated) gave beta cell repl -5, Calb FLC -6, SR-BI DiI inh 76*, SR-BI uptake up -76 and m5-HT2A agonist 6.
For O=C(NCc1csc(-c2ccccc2)n1)c1cc(F)cc2c1OCOC2 the results were beta cell repl 1, Calb FLC -2, Ins promoter up 0.11, SR-BI DiI inh 1, SR-BI uptake up -1 and m5-HT2A agonist 3.
Oc1ccc(Nc2nc(-c3ccccc3O)nc3ccccc23)cc1 was read as beta cell repl -3, Calb FLC 21, SR-BI DiI inh 74*, SR-BI uptake up -74 and m5-HT2A agonist -10.
Screening COc1ccc2nc(NC(=O)c3cccc(-c4cc5ccccc5oc4=O)c3)sc2c1 returned beta cell repl -5, Calb FLC -7, Ins promoter up 0.38, SR-BI DiI inh 77*, SR-BI uptake up -77 and m5-HT2A agonist -3.
For CCOc1cc(Br)cc(/C=N/NC(=O)c2cccnc2)c1O the results were beta cell repl -3, Calb FLC -1, SR-BI DiI inh 80*, SR-BI uptake up -80 and m5-HT2A agonist -9.
For CC(C)(C)c1ccc(C(=O)NCCC(=O)N2CCN(c3ncccn3)CC2)cc1 the results were beta cell repl -1, Calb FLC -1, Ins promoter up -0.11, SR-BI DiI inh -240, SR-BI uptake up inconclusive and m5-HT2A agonist 17*.
`Cc1ccc(-n2c(-c3ccc(Cl)cc3)c[n+]3c2CCC3)cc1` gave beta cell repl -4, Calb FLC 5, Ins promoter up -1.9 and m5-HT2A agonist -2.
C=CCn1c(SCC(=O)NCC2CCCO2)nc2scc(-c3ccc(OC)cc3)c2c1=O (configuration not stated) was read as beta cell repl 4, Calb FLC -3, SR-BI DiI inh 3, SR-BI uptake up -3 and m5-HT2A agonist 3.
For Cc1ccc(C(=O)NCC(=O)OCC(=O)/C=C2\N(C)c3ccccc3C2(C)C)cc1C the results were beta cell repl -6, Calb FLC -7, Ins promoter up 0.04, SR-BI DiI inh -2, SR-BI uptake up 2 and m5-HT2A agonist -5.
Screening CC(=O)Nc1ccc(S(=O)(=O)Nc2ccccc2C(=O)N2CCCCC2)cc1 returned beta cell repl -4, Calb FLC 1, SR-BI DiI inh -6, SR-BI uptake up 6 and m5-HT2A agonist -5.
